Data: article PMC5741288 (Pain Reports, 2016)

Assay: Treatment-emergent adverse events, tolerability
Assay type: in vivo, healthy men
In short: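 Healthy men received single oral tablet doses (part 1: 1–225 mg; part 2: 10, 50 mg) or placebo under double-blind randomisation. Treatment-emergent adverse events were recorded along with clinical laboratory tests, ECG, oral temperature, vital signs and physical examinations, through follow-up.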

CC(C)(O)c1ccccc1-c1ccc2[nH]c(/C=C/c3ccc(C(F)(F)F)cc3)nc2c1 [JNJ-39439335, trans-2-(2-{2-[2-(4-Trifluoromethyl-phenyl)-vinyl]-1H-benzimidazol-5-yl}-phenyl)-propan-2-ol]
Doses at which thermohypoesthesia occurred (in vivo): ≥ 10 mg | Participants with minor or first-degree burns on the hand or the mouth (of 79 participants receiving JNJ-39439335): 7 participants | TEAE Agusia (part 1, 1 mg (N = 6)): 0 n (%) | TEAE Back pain (part 1, 1 mg (N = 6)): 0 n (%) | TEAE Burning sensation (part 1, 1 mg (N = 6)): 0 n (%) | TEAE Chills (part 1, 1 mg (N = 6)): 0 n (%) | TEAE Dizziness (part 1, 1 mg (N = 6)): 0 n (%) | TEAE Dizziness postural (part 1, 1 mg (N = 6)): 1 (17) n (%) | TEAE Dysgeusia (part 1, 1 mg (N = 6)): 0 n (%) | TEAE Fatigue (part 1, 1 mg (N = 6)): 1 (17) n (%) | TEAE Feeling cold (part 1, 1 mg (N = 6)): 0 n (%) | TEAE Feeling hot (part 1, 1 mg (N = 6)): 0 n (%) | TEAE Headache (part 1, 1 mg (N = 6)): 0 n (%) | TEAE Hematoma (part 1, 1 mg (N = 6)): 0 n (%) | TEAE Hyperhidrosis (part 1, 1 mg (N = 6)): 0 n (%) | TEAE Hypoesthesia (part 1, 1 mg (N = 6)): 0 n (%) | TEAE Hypogeusia (part 1, 1 mg (N = 6)): 0 n (%) | TEAE Nausea (part 1, 1 mg (N = 6)): 0 n (%) | TEAE Paresthesia (part 1, 1 mg (N = 6)): 0 n (%) | TEAE Pruritus (part 1, 1 mg (N = 6)): 0 n (%) | TEAE Pyrexia (part 1, 1 mg (N = 6)): 0 n (%) | TEAE Rhinitis (part 1, 1 mg (N = 6)): 0 n (%) | TEAE Thermal burn (part 1, 1 mg (N = 6)): 0 n (%) | TEAE Thermohypoesthesia (part 1, 1 mg (N = 6)): 0 n (%) | Total no. participants with AEs (part 1, 1 mg (N = 6)): 2 (33) n (%) | TEAE Agusia (part 1, 2 mg (N = 6)): 0 n (%) | TEAE Back pain (part 1, 2 mg (N = 6)): 0 n (%) | TEAE Burning sensation (part 1, 2 mg (N = 6)): 0 n (%) | TEAE Chills (part 1, 2 mg (N = 6)): 0 n (%) | TEAE Dizziness (part 1, 2 mg (N = 6)): 0 n (%) | TEAE Dizziness postural (part 1, 2 mg (N = 6)): 0 n (%) | TEAE Dysgeusia (part 1, 2 mg (N = 6)): 0 n (%) | TEAE Fatigue (part 1, 2 mg (N = 6)): 0 n (%) | TEAE Feeling cold (part 1, 2 mg (N = 6)): 0 n (%) | TEAE Feeling hot (part 1, 2 mg (N = 6)): 0 n (%) | TEAE Headache (part 1, 2 mg (N = 6)): 1 (17) n (%) | TEAE Hematoma (part 1, 2 mg (N = 6)): 1 (17) n (%) | TEAE Hyperhidrosis (part 1, 2 mg (N = 6)): 0 n (%) | TEAE Hypoesthesia (part 1, 2 mg (N = 6)): 1 (17) n (%) | TEAE Hypogeusia (part 1, 2 mg (N = 6)): 0 n (%) | TEAE Nausea (part 1, 2 mg (N = 6)): 0 n (%) | TEAE Paresthesia (part 1, 2 mg (N = 6)): 0 n (%) | TEAE Pruritus (part 1, 2 mg (N = 6)): 0 n (%) | TEAE Pyrexia (part 1, 2 mg (N = 6)): 0 n (%) | TEAE Rhinitis (part 1, 2 mg (N = 6)): 0 n (%) | TEAE Thermal burn (part 1, 2 mg (N = 6)): 0 n (%) | TEAE Thermohypoesthesia (part 1, 2 mg (N = 6)): 0 n (%) | Total no. participants with AEs (part 1, 2 mg (N = 6)): 3 (50) n (%) | TEAE Agusia (part 1, 5 mg (N = 6)): 0 n (%) | TEAE Back pain (part 1, 5 mg (N = 6)): 0 n (%) | TEAE Burning sensation (part 1, 5 mg (N = 6)): 0 n (%) | TEAE Chills (part 1, 5 mg (N = 6)): 0 n (%) | TEAE Dizziness (part 1, 5 mg (N = 6)): 0 n (%) | TEAE Dizziness postural (part 1, 5 mg (N = 6)): 0 n (%) | TEAE Dysgeusia (part 1, 5 mg (N = 6)): 0 n (%) | TEAE Fatigue (part 1, 5 mg (N = 6)): 0 n (%) | TEAE Feeling cold (part 1, 5 mg (N = 6)): 1 (17) n (%) | TEAE Feeling hot (part 1, 5 mg (N = 6)): 1 (17) n (%) | TEAE Headache (part 1, 5 mg (N = 6)): 0 n (%) | TEAE Hematoma (part 1, 5 mg (N = 6)): 0 n (%) | TEAE Hyperhidrosis (part 1, 5 mg (N = 6)): 0 n (%) | TEAE Hypoesthesia (part 1, 5 mg (N = 6)): 0 n (%) | TEAE Hypogeusia (part 1, 5 mg (N = 6)): 0 n (%) | TEAE Nausea (part 1, 5 mg (N = 6)): 0 n (%) | TEAE Paresthesia (part 1, 5 mg (N = 6)): 0 n (%) | TEAE Pruritus (part 1, 5 mg (N = 6)): 0 n (%) | TEAE Pyrexia (part 1, 5 mg (N = 6)): 4 (67) n (%) | TEAE Rhinitis (part 1, 5 mg (N = 6)): 0 n (%) | TEAE Thermal burn (part 1, 5 mg (N = 6)): 0 n (%) | TEAE Thermohypoesthesia (part 1, 5 mg (N = 6)): 0 n (%) | Total no. participants with AEs (part 1, 5 mg (N = 6)): 4 (67) n (%) | TEAE Agusia (part 1, 10 mg (N = 6)): 0 n (%) | TEAE Back pain (part 1, 10 mg (N = 6)): 0 n (%) | TEAE Burning sensation (part 1, 10 mg (N = 6)): 0 n (%) | TEAE Chills (part 1, 10 mg (N = 6)): 0 n (%) | TEAE Dizziness (part 1, 10 mg (N = 6)): 1 (17) n (%) | TEAE Dizziness postural (part 1, 10 mg (N = 6)): 2 (33) n (%) | TEAE Dysgeusia (part 1, 10 mg (N = 6)): 0 n (%) | TEAE Fatigue (part 1, 10 mg (N = 6)): 0 n (%) | TEAE Feeling cold (part 1, 10 mg (N = 6)): 0 n (%) | TEAE Feeling hot (part 1, 10 mg (N = 6)): 0 n (%) | TEAE Headache (part 1, 10 mg (N = 6)): 1 (17) n (%) | TEAE Hematoma (part 1, 10 mg (N = 6)): 0 n (%) | TEAE Hyperhidrosis (part 1, 10 mg (N = 6)): 1 (17) n (%) | TEAE Hypoesthesia (part 1, 10 mg (N = 6)): 0 n (%) | TEAE Hypogeusia (part 1, 10 mg (N = 6)): 0 n (%) | TEAE Nausea (part 1, 10 mg (N = 6)): 1 (17) n (%) | TEAE Orthostatic hypotension (part 1, 10 mg (N = 6)): 2 (33) n (%) | TEAE Paresthesia (part 1, 10 mg (N = 6)): 1 (17) n (%) | TEAE Pruritus (part 1, 10 mg (N = 6)): 1 (17) n (%) | TEAE Pyrexia (part 1, 10 mg (N = 6)): 5 (83) n (%) | TEAE Rhinitis (part 1, 10 mg (N = 6)): 2 (33) n (%) | TEAE Thermal burn (part 1, 10 mg (N = 6)): 0 n (%) | TEAE Thermohypoesthesia (part 1, 10 mg (N = 6)): 3 (50) n (%) | Total no. participants with AEs (part 1, 10 mg (N = 6)): 6 (100) n (%) | TEAE Agusia (part 1, 15 mg (N = 6)): 0 n (%) | TEAE Back pain (part 1, 15 mg (N = 6)): 0 n (%) | TEAE Burning sensation (part 1, 15 mg (N = 6)): 0 n (%) | TEAE Chills (part 1, 15 mg (N = 6)): 0 n (%) | TEAE Dizziness (part 1, 15 mg (N = 6)): 1 (17) n (%) | TEAE Dizziness postural (part 1, 15 mg (N = 6)): 1 (17) n (%) | TEAE Dysgeusia (part 1, 15 mg (N = 6)): 1 (17) n (%) | TEAE Fatigue (part 1, 15 mg (N = 6)): 0 n (%) | TEAE Feeling cold (part 1, 15 mg (N = 6)): 4 (67) n (%) | TEAE Feeling hot (part 1, 15 mg (N = 6)): 5 (83) n (%) | TEAE Headache (part 1, 15 mg (N = 6)): 0 n (%) | TEAE Hematoma (part 1, 15 mg (N = 6)): 0 n (%) | TEAE Hyperhidrosis (part 1, 15 mg (N = 6)): 3 (50) n (%) | TEAE Hypoesthesia (part 1, 15 mg (N = 6)): 0 n (%) | TEAE Hypogeusia (part 1, 15 mg (N = 6)): 2 (33) n (%) | TEAE Nausea (part 1, 15 mg (N = 6)): 0 n (%) | TEAE Paresthesia (part 1, 15 mg (N = 6)): 2 (33) n (%) | TEAE Pruritus (part 1, 15 mg (N = 6)): 1 (17) n (%) | TEAE Pyrexia (part 1, 15 mg (N = 6)): 4 (67) n (%) | TEAE Rhinitis (part 1, 15 mg (N = 6)): 0 n (%) | TEAE Thermal burn (part 1, 15 mg (N = 6)): 0 n (%) | TEAE Thermohypoesthesia (part 1, 15 mg (N = 6)): 5 (83) n (%) | Total no. participants with AEs (part 1, 15 mg (N = 6)): 6 (100) n (%) | TEAE Agusia (part 1, 15 mg R (N = 6)): 0 n (%) | TEAE Back pain (part 1, 15 mg R (N = 6)): 0 n (%) | TEAE Burning sensation (part 1, 15 mg R (N = 6)): 0 n (%) | TEAE Chills (part 1, 15 mg R (N = 6)): 0 n (%) | TEAE Dizziness (part 1, 15 mg R (N = 6)): 0 n (%) | TEAE Dizziness postural (part 1, 15 mg R (N = 6)): 0 n (%) | TEAE Dysgeusia (part 1, 15 mg R (N = 6)): 0 n (%) | TEAE Fatigue (part 1, 15 mg R (N = 6)): 0 n (%) | TEAE Feeling cold (part 1, 15 mg R (N = 6)): 3 (50) n (%) | TEAE Feeling hot (part 1, 15 mg R (N = 6)): 3 (50) n (%) | TEAE Headache (part 1, 15 mg R (N = 6)): 0 n (%) | TEAE Hematoma (part 1, 15 mg R (N = 6)): 0 n (%) | TEAE Hyperhidrosis (part 1, 15 mg R (N = 6)): 0 n (%) | TEAE Hypoesthesia (part 1, 15 mg R (N = 6)): 1 (17) n (%) | TEAE Hypogeusia (part 1, 15 mg R (N = 6)): 0 n (%) | TEAE Nausea (part 1, 15 mg R (N = 6)): 0 n (%) | TEAE Paresthesia (part 1, 15 mg R (N = 6)): 2 (33) n (%) | TEAE Pruritus (part 1, 15 mg R (N = 6)): 0 n (%) | TEAE Pyrexia (part 1, 15 mg R (N = 6)): 2 (33) n (%) | TEAE Rhinitis (part 1, 15 mg R (N = 6)): 0 n (%) | TEAE Thermal burn (part 1, 15 mg R (N = 6)): 0 n (%) | TEAE Thermohypoesthesia (part 1, 15 mg R (N = 6)): 2 (33) n (%) | Total no. participants with AEs (part 1, 15 mg R (N = 6)): 6 (100) n (%) | TEAE Agusia (part 1, 30 mg (N = 5)): 0 n (%) | TEAE Back pain (part 1, 30 mg (N = 5)): 2 (40) n (%)
